Reference: ChEMBL document CHEMBL1157420, “2-phenyl-4-piperazinylbenzimidazoles: orally active inhibitors of the gonadotropin releasing hormone (GnRH) receptor” (Bioorg Med Chem, 2008)
pIC50, pKi: −log10 of the molar value.

Experiments:
[1] = target: T1, Gonadotropin-releasing hormone receptor (Rattus norvegicus, UniProt P30969); assay: Antagonist activity at […] GnRH receptor in CO2 asphyxiated rat primary pituitary cells assessed as reduction in (D-Trp6)LHRH-induced LH release; type: functional, cell-based, Pituitary gland cell
T1 sequence (P30969 whole entry): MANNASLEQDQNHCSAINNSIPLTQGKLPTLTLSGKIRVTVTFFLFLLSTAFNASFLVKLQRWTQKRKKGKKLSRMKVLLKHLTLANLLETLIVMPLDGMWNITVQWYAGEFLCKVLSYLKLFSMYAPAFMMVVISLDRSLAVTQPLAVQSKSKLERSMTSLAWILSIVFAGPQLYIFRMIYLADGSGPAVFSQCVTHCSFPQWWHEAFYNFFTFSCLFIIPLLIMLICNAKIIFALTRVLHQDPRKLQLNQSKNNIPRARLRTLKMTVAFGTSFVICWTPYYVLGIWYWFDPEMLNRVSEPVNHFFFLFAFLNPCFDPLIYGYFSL
Outline: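 Anterior pituitaries from adult rats were minced, dissociated and plated at 30,000 cells/well in DMEM with 25 mM Hepes and 10% FBS, then cultured 72 h at 37 °C, 5% CO2. After washing, cells were treated 3 h in 0.1% BSA medium with an antagonist dose response plus an ED50 concentration of D-Trp6-LHRH. LH in medium measured by RIA; cell toxicity checked by CellTiter-Glo.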

[2] = target: T2, Gonadotropin-releasing hormone receptor (Homo sapiens, UniProt P30968); assay: Displacement of [125I]-(D-Trp6)LHRH from human recombinant GnRH receptor
T2 sequence (P30968 whole entry): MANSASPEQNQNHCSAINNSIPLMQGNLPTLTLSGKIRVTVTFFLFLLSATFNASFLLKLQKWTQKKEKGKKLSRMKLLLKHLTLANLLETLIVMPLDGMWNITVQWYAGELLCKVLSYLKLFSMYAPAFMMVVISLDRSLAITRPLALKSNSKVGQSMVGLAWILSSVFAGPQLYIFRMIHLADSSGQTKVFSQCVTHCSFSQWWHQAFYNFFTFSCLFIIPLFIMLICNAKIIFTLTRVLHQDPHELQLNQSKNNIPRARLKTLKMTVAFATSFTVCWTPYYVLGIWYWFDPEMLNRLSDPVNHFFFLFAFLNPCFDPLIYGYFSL
Outline: (§1)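 Membranes from recombinant cells expressing human or rat GnRH receptor, made in 25 mM Tris-Cl pH 7.4 with 0.1% sodium azide and 0.1% BSA. 50 μg protein incubated with about 50,000 cpm 125I-(D-Trp6)-LHRH for 2 h at 4 °C, with increasing unlabeled competitor. Filtered on BSA-presoaked glass-fiber filters, washed twice, counted by gamma counter. Percent inhibition and IC50 derived.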

[3] = target: T2, Gonadotropin-releasing hormone receptor; assay: Antagonist activity at human recombinant GnRH receptor assessed as reduction in (D-Trp6)LHRH-induced myo-(1,2)-[3H]inositol production; type: functional
Outline: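 Recombinant cells expressing human GnRH receptor, pre-labeled with myo-(1,2)-3H-inositol, incubated 1 h in medium with lithium chloride and D-Trp6-LHRH, with or without antagonist. Cells then lysed and labeled inositol phosphates separated from inositol by […] and counted. Run in triplicate, repeated in three independent experiments; IC50 derived.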

[4] = target: T3, 5-hydroxytryptamine receptor 1A (Homo sapiens, UniProt P08908); assay: Binding affinity to human 5HT1A receptor
T3 sequence (P08908 whole entry): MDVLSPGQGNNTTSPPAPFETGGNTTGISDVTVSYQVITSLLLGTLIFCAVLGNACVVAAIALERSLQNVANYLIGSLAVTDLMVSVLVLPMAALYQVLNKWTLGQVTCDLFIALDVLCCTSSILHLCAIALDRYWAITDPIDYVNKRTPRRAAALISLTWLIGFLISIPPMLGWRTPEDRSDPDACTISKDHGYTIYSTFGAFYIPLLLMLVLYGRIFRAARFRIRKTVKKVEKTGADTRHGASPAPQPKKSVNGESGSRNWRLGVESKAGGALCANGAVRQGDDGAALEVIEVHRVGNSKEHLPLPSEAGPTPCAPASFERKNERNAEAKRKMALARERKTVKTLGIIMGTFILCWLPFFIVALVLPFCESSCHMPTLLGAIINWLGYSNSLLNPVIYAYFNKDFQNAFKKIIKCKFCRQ

[5] = target: T1, Gonadotropin-releasing hormone receptor; assay: Displacement of [125I]-(D-Trp6)LHRH from rat recombinant GnRH receptor; outline: as §1
[6] = target: 5-hydroxytryptamine receptor 1B (Homo sapiens, UniProt P28222); assay: Binding affinity to human 5HT1B receptor
Sequence of 5-hydroxytryptamine receptor 1B (P28222 whole entry): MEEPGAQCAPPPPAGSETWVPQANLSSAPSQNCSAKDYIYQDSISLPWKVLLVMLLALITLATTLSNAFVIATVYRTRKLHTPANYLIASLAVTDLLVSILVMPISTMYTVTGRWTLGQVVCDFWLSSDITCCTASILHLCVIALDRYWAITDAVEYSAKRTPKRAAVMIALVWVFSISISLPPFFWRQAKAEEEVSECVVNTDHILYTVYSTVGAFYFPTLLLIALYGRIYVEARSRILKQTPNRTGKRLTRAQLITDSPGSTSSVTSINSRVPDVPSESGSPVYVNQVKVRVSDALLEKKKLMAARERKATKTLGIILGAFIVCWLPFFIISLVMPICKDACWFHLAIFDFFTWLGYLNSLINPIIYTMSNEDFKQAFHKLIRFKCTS

[7] = target: 5-hydroxytryptamine receptor 1D (Homo sapiens, UniProt P28221); assay: Binding affinity to human 5HT1D receptor
Sequence of 5-hydroxytryptamine receptor 1D (P28221 whole entry): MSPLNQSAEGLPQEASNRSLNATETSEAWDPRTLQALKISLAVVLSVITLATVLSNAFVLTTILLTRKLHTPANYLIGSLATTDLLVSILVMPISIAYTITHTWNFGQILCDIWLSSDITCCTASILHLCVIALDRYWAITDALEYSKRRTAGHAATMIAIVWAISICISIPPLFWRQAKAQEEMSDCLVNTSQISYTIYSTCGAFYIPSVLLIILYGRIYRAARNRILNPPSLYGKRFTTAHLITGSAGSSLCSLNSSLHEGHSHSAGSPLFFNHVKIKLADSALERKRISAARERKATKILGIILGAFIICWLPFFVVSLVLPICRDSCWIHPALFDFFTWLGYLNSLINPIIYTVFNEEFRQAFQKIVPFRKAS

[8] = target: T4, Gonadotropin-releasing hormone receptor (Homo sapiens) (UniProt P30968); assay: Displacement of [125I]-(D-Trp6)LHRH from human recombinant GnRH receptor at 10 uM; outline: as §1
T4 sequence (whole entry): T2 sequence (P30968 whole entry)

| pIC50 [2] | pIC50 [3] | pIC50 [5] | Activity [8] | Structure (SMILES) | further results |
| --- | --- | --- | --- | --- | --- |
| 5.82 | 5.04 | 4.82 | – | FC(F)(F)c1nc2c(N3CCN(CCOc4cccc5nc(C(F)(F)F)[nH]c45)CC3)cccc2[nH]1 | pIC50 [1]: 4.08; pKi ([4]; read-out: Ki): 7.72; pKi [6]: 7.22; pKi [7]: 9.26 |
| 5.89 | 5.55 | – | – | Cc1ccc(-c2nc3c(N4CCN(CCOc5cccc6[nH]c(=S)[nH]c56)CC4)cccc3[nH]2)cc1 | – |
| – | – | – | 47% | Cc1cccc(-c2nc3c(N4CCN(CCOc5cccc6[nH]c(=S)[nH]c56)CC4)cccc3[nH]2)c1 | – |
| 6.66 | 5.64 | 5.28 | – | CCc1ccc(-c2nc3c(N4CCN(CCOc5cccc6nc(C(F)(F)F)[nH]c56)CC4)cccc3[nH]2)cc1 | – |
| – | – | – | 5% | Cn1c(C(F)(F)F)nc2c(N3CCN(CCOc4cccc5[nH]c(C(F)(F)F)nc45)CC3)cccc21 | – |
| – | – | – | 51% | FC(F)(F)c1nc2c(N3CCN(CCc4cccc5[nH]c(=S)[nH]c45)CC3)cccc2[nH]1 | – |
| – | – | – | 10% | Cc1nc2c(N3CCN(CCOc4cccc5[nH]c(=S)[nH]c45)CC3)cccc2[nH]1 | – |
| 5.48 | – | – | – | FC(F)(F)c1nc2c(N3CCN(CCCOc4cccc5[nH]c(=S)[nH]c45)CC3)cccc2[nH]1 | pKi [4]: 8.64 |
| 5.02 | 4.68 | 4.19 | – | FC(F)(F)c1nc2c(N3CCN(Cc4cccc5nc(C(F)(F)F)[nH]c45)CC3)cccc2[nH]1 | – |
| 8.24 | 7.62 | 7.14 | – | CC(C)(C)c1ccc(-c2nc3c(N4CCN(Cc5cccc6[nH]c(=O)c(=O)[nH]c56)CC4)cccc3[nH]2)cc1 | pIC50 [1]: 6.32 |
| – | – | – | 26% | FC(F)(F)c1nc2c(N3CCN(CCc4cccc5nc(C(F)(F)F)[nH]c45)CC3)cccc2[nH]1 | – |
| 8.06 | 7.20 | 6.17 | – | CC(C)(C)c1ccc(-c2nc3c(N4CCN(Cc5cccc6[nH]c(=O)[nH]c56)CC4)cccc3[nH]2)cc1 | pIC50 [1]: 5.82 |
| – | – | – | 42% | FC(F)(F)c1nc2c(N3CCN(CCCc4cccc5nc(C(F)(F)F)[nH]c45)CC3)cccc2[nH]1 | – |
| 6.24 | 5.47 | 4.29 | – | FC(F)(F)c1nc2c(N3CCN(Cc4cccc5[nH]c(=S)[nH]c45)CC3)cccc2[nH]1 | – |
| – | – | – | 1% | S=c1[nH]c2cccc(OCCN3CCN(c4cccc5nccnc45)CC3)c2[nH]1 | – |
| 5.20 | – | < 4.00 | – | FC(F)(F)C(F)(F)c1nc2c(N3CCN(CCOc4cccc5[nH]c(=S)[nH]c45)CC3)cccc2[nH]1 | – |
| 7.30 | 5.92 | 6.15 | – | CC(C)(C)c1ccc(-c2nc3c(N4CCN(CCOc5cccc6nc(C(F)(F)F)[nH]c56)CC4)cccc3[nH]2)cc1 | – |
| 8.31 | 8.77 | 7.40 | – | CC(C)(C)c1ccc(-c2nc3c(N4CCN(Cc5ccc6[nH]c(=O)c(=O)[nH]c6c5)CC4)cccc3[nH]2)cc1 | pIC50 [1]: 7.60 |
